Structures are written as SMILES. Active and inactive are the calls of the source. The rule behind the calls is not given here.

Data set [1] concerns the target Polymerase acidic protein (Influenza A virus (A/Puerto Rico/8/1934(H1N1))) (UniProt P03433). The experiment in a line: Inhibition of Influenza A (A/PR/8/34/ (H1N1)) RNA polymerase acidin protein endonuclease PA domain assessed as M13mp18 ss DNA at 1 uM. A digest of the protocol: (§1)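 Recombinant His-tagged PA N-terminal endonuclease domain (residues 1–220), expressed in E. coli and purified by Ni-agarose and anion exchange. 0.35 μg (about 0.1 μM final) in 100 μl buffer at pH 7.3, with 1 μg M13mp18 circular ssDNA substrate and compound at 1 or 10 μM. A no-enzyme control was included. Digestion read by agarose electrophoresis with ethidium bromide staining.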

Data set [2] has the same target. The experiment in a line: Inhibition of Influenza A (A/PR/8/34/ (H1N1)) RNA polymerase acidin protein endonuclease PA domain assessed as M13mp18 ss DNA at 10 uM. A digest of the protocol: as §1
Data set [3] in a line: Cytotoxicity against dog MDCK cells. It counts as cell-based, Canis lupus familiaris. A digest of the protocol: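 Confluent MDCK monolayers (MEM, 10% FBS, 37 °C) exposed without virus to compound (0.63–80 μM, DMSO vehicle), premixed with trypsin 30 min at 37 °C. Incubated 4 days at 34 °C, 5% CO2. Formaldehyde fixation, naphthol blue black staining of viable cells, OD630 read. Triplicate; CC50 estimated from dose–response curve.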

Data set [4] has as its system Influenza A virus. The experiment in a line: Antiviral activity against Influenza A (A/PR/8/34/ (H1N1)) infected in MDCK cells assessed as inhibition of virus-induced cell death. The note with it: A/Puerto Rico/8/1934(H1N1). Type of data set: functional, organism-based. A digest of the protocol: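 Confluent MDCK monolayers (MEM, 10% FBS, 37 °C). Compound (0.63–80 μM, DMSO vehicle) premixed with 100 TCID50 H1N1 PR8 plus trypsin for 30 min at 37 °C, then added to PBS-washed cells. Incubated 4 days at 34 °C, 5% CO2. Formaldehyde-fixed, naphthol blue black stain, OD630 read. Viability scaled to mock (100%) and virus-only (0%) wells. Triplicate; EC50 estimated from dose–response curve.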

With `O=C1c2c(Cl)c(Cl)c(Cl)c(Cl)c2C(=O)N1c1cccc(/C=C/c2ccc(O)c(O)c2)c1`, the inhibition entry in data set [1] and in data set [2] was “inactive” each time.

For the compound `COc1ccc(CCc2cccc(N3C(=O)c4c(Cl)c(Cl)c(Cl)c(Cl)c4C3=O)c2)cc1`, the inhibition entry in data set [1] and in data set [2] was “inactive” throughout.

In the case of `O=C1c2c(Cl)c(Cl)c(Cl)c(Cl)c2C(=O)N1c1cccc(CCc2ccc(O)cc2)c1`, the inhibition entry in data set [1] and in data set [2] was “inactive” throughout.

In the case of `O=C1c2c(Cl)c(Cl)c(Cl)c(Cl)c2C(=O)N1c1ccccc1CCc1ccccc1`, the inhibition result in data set [1] and in data set [2] was “inactive” in each case.

Turning to `O=C1c2c(Cl)c(Cl)c(Cl)c(Cl)c2C(=O)N1c1ccc(/C=C\c2ccccc2)cc1`, the inhibition result in data set [1] and in data set [2] was “inactive” throughout.

Broadly, the CC50 is the concentration that lowers cell viability or growth by half. Read a high CC50 as better tolerance by the cells. Usually EC50 stands for the concentration that produces a half-maximal response. `O=C1c2ccccc2C(=O)N1c1ccc(CCc2cccc(O)c2)cc1`: the inhibition entry in data set [1] and in data set [2] was “inactive” throughout. For the same compound, the CC50 in data set [3] is more than 80 µM. In addition, the EC50 in data set [4] was more than 80 µM.

In the case of `O=C1c2c(Cl)c(Cl)c(Cl)c(Cl)c2C(=O)N1c1cccc(CCc2ccccc2)c1`, the inhibition result in data set [1] and in data set [2] was “inactive” in each case.

In the case of `O=C1c2ccccc2C(=O)N1c1ccc(/C=C/c2ccc(O)c(O)c2)cc1`, the inhibition result in data set [1] and in data set [2] was “inactive” each time.

For the compound `COc1cccc(CCc2ccc(N3C(=O)c4c(Cl)c(Cl)c(Cl)c(Cl)c4C3=O)cc2)c1`, the inhibition result in data set [1] and in data set [2] was “inactive” throughout.

Turning to `O=C1c2c(Cl)c(Cl)c(Cl)c(Cl)c2C(=O)N1c1cccc(/C=C/c2ccccc2)c1`, the inhibition entry in data set [1] and in data set [2] was “inactive” in each case.

Consider `O=C1c2ccccc2C(=O)N1c1ccc(/C=C/c2ccccc2)cc1`, for which the inhibition result in data set [1] and in data set [2] was “inactive” each time.

On to `COc1ccc(CCc2ccccc2N2C(=O)c3c(Cl)c(Cl)c(Cl)c(Cl)c3C2=O)cc1OC`, for which the inhibition entry in data set [1] and in data set [2] was “inactive” each time.

On to `O=C1c2c(Cl)c(Cl)c(Cl)c(Cl)c2C(=O)N1c1ccc(CCc2cccc(O)c2)cc1`, for which the inhibition result in data set [1] and in data set [2] was “inactive” each time.

Turning to `COc1ccc(/C=C/c2ccc(N3C(=O)c4c(Cl)c(Cl)c(Cl)c(Cl)c4C3=O)cc2)cc1OC`, the inhibition result in data set [1] and in data set [2] was “inactive” throughout.

As for `O=C1c2c(Cl)c(Cl)c(Cl)c(Cl)c2C(=O)N1c1ccc(/C=C/c2ccccc2)cc1`, the inhibition entry in data set [1] and in data set [2] was “inactive” throughout.

For `COc1ccc(CCc2ccccc2N2C(=O)c3ccccc3C2=O)cc1OC`, in data set [3], the CC50 is more than 80 µM. In addition, the inhibition result in data set [2] was “inactive”. Further, in data set [4], the EC50 was more than 80 µM.

For the compound `O=C1c2ccccc2C(=O)N1c1ccccc1CCc1ccccc1`, the inhibition entry in data set [1] and in data set [2] was “inactive” in each case.

On to `O=C1c2c(Cl)c(Cl)c(Cl)c(Cl)c2C(=O)N1c1ccc(CCc2ccccc2)cc1`, for which the inhibition result in data set [1] and in data set [2] was “inactive” each time.

On to `COc1ccc(CCc2ccc(N3C(=O)c4c(Cl)c(Cl)c(Cl)c(Cl)c4C3=O)cc2)cc1OC`, for which the inhibition entry in data set [1] and in data set [2] was “inactive” in each case.

Turning to `COc1ccc(CCc2cccc(N3C(=O)c4ccccc4C3=O)c2)cc1OC`, the inhibition result in data set [1] and in data set [2] was “inactive” throughout.

With `O=C1c2ccccc2C(=O)N1c1cccc(CCc2ccc(O)c(O)c2)c1`, the inhibition result in data set [1] is “inactive”. Moreover, the inhibition result in data set [2] is “Active”. For the same compound, in data set [4], the EC50 is 26 µM.

Regarding `COc1ccc(CCc2cccc(N3C(=O)c4c(Cl)c(Cl)c(Cl)c(Cl)c4C3=O)c2)cc1OC`, the inhibition entry in data set [1] and in data set [2] was “inactive” in each case.

Turning to `O=C1c2c(Cl)c(Cl)c(Cl)c(Cl)c2C(=O)N1c1cccc(/C=C\c2ccccc2)c1`, the inhibition entry in data set [1] and in data set [2] was “inactive” throughout.

As to `COc1ccc(/C=C/c2cccc(N3C(=O)c4c(Cl)c(Cl)c(Cl)c(Cl)c4C3=O)c2)cc1OC`, the inhibition entry in data set [1] and in data set [2] was “inactive” throughout.

Regarding `O=C1c2c(Cl)c(Cl)c(Cl)c(Cl)c2C(=O)N1c1cccc(CCc2cccc(O)c2)c1`, the inhibition result in data set [1] and in data set [2] was “inactive” throughout.

On to `O=C1c2c(Cl)c(Cl)c(Cl)c(Cl)c2C(=O)N1c1ccc(CCc2ccc(O)c(O)c2)cc1`, for which the inhibition entry in data set [1] and in data set [2] was “inactive” throughout. In data set [3], this compound came in with a CC50 of more than 80 µM. In data set [4], the EC50 was 24 µM.

For the compound `COc1ccc(CCc2ccc(N3C(=O)c4ccccc4C3=O)cc2)cc1OC`, the inhibition entry in data set [1] and in data set [2] was “inactive” each time.

`COc1ccc(CCc2ccc(N3C(=O)c4c(Cl)c(Cl)c(Cl)c(Cl)c4C3=O)cc2)cc1`: the inhibition result in data set [1] and in data set [2] was “inactive” in each case.

Regarding `O=C1c2c(Cl)c(Cl)c(Cl)c(Cl)c2C(=O)N1c1cccc(CCc2ccc(O)c(O)c2)c1`, the inhibition result in data set [1] and in data set [2] was “inactive” in each case. Moreover, in data set [3], it took 44 µM to reach half-maximal cytotoxicity (CC50). Moreover, in data set [4], the EC50 was more than 80 µM.

Turning to `COc1ccc(CCc2ccc(N3C(=O)c4ccccc4C3=O)cc2)cc1`, the inhibition entry in data set [1] and in data set [2] was “inactive” in each case.

For the compound `O=C1c2c(Cl)c(Cl)c(Cl)c(Cl)c2C(=O)N1c1ccccc1CCc1ccc(O)c(O)c1`, the inhibition entry in data set [1] and in data set [2] was “inactive” in each case.

In the case of `O=C1c2ccccc2C(=O)N1c1ccc(CCc2ccccc2)cc1`, the inhibition result in data set [1] and in data set [2] was “inactive” in each case.

In the case of `O=C1c2ccccc2C(=O)N1c1ccc(CCc2ccc(O)cc2)cc1`, the inhibition result in data set [1] and in data set [2] was “inactive” in each case.

Turning to `O=C1c2c(Cl)c(Cl)c(Cl)c(Cl)c2C(=O)N1c1ccc(CCc2ccc(O)cc2)cc1`, the inhibition result in data set [1] and in data set [2] was “inactive” in each case.

As for `COc1cccc(CCc2ccc(N3C(=O)c4ccccc4C3=O)cc2)c1`, the inhibition entry in data set [1] and in data set [2] was “inactive” throughout.

As to `O=C1c2ccccc2C(=O)N1c1ccccc1CCc1ccc(O)c(O)c1`, the inhibition result in data set [1] is “inactive”. The CC50 in data set [3] is more than 80 µM. Moreover, in data set [2], the inhibition result is “Active”. Further, the EC50 in data set [4] is 48 µM.

For the compound `COc1cccc(CCc2cccc(N3C(=O)c4c(Cl)c(Cl)c(Cl)c(Cl)c4C3=O)c2)c1`, the inhibition entry in data set [1] and in data set [2] was “inactive” in each case.

The values are drawn from ChEMBL document CHEMBL1177662, “Anti-influenza activity of phenethylphenylphthalimide analogs derived from thalidomide” (Bioorg Med Chem, 2010).
